Results reported in ChEMBL document CHEMBL3228016, “Antiallergy agents. 1. 1,6-Dihydro-6-oxo-2-phenylpyrimidine-5-carboxylic acids and esters” (1979).

Experiments:
Assay type in all cases: functional
Conditions in all cases: read-out: ID50 (the source's name)
Rattus norvegicus [1] = assay: Antiallergic activity in po dosed Sprague-Dawley rat passive cutaneous analphylaxis model assessed as inhibition of allergic response administered 10 mins prior to antigen challenge
How it was run: (§1)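 Modified Ovary rat passive cutaneous anaphylaxis screen in male Sprague-Dawley rats, with 24 h between sensitization and antigen challenge. Acidic compounds were dissolved in aqueous NaHCO3 where possible; others were suspended in aqueous sodium citrate with Tween 40/sodium carboxymethylcellulose. Dosing was iv 1 min or po 10 min before challenge. ID50 is the dose giving 50% inhibition of the response; significance was p ≤ 0.05 by Student's t test.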

Rattus norvegicus [2] = assay: Antiallergic activity in iv dosed Sprague-Dawley rat passive cutaneous analphylaxis model assessed as inhibition of allergic response administered 1 min prior to antigen challenge; how it was run: as §1
Rattus norvegicus [3] = assay: Antiallergic activity in po dosed Sprague-Dawley rat passive cutaneous analphylaxis model assessed as inhibition of allergic response administered 30 mins prior to antigen challenge
How it was run: (§2)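 Male Sprague-Dawley rat passive cutaneous anaphylaxis (modified Ovary method), with a 24 h sensitization-to-challenge interval. The agent was dissolved in saline and given iv at the time of antigen challenge or po 30 min before challenge. The dose inhibiting the response by 50% was determined; significance was p ≤ 0.05 by Student's t test.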

Rattus norvegicus [4] = assay: Antiallergic activity in iv dosed Sprague-Dawley rat passive cutaneous analphylaxis model assessed as inhibition of allergic response administered at the time of antigen challenge; how it was run: as §2

Row | SMILES | ED50 (Rattus norvegicus [1]) [mg/kg] | further results
1 | CCOc1ccc(N)cc1-c1ncc(C(=O)O)c(=O)[nH]1 | 1.2 | –
2 | CCOC(=O)c1cn(C)c(-c2ccccc2OCC)nc1=O | – | ED50 (Rattus norvegicus [2]): > 1 mg/kg
3 | CCOC(=O)c1cnc(-c2cc(OC)ccc2OCC)[nH]c1=O | 0.3 | –
4 | CCC(C)Oc1ccccc1-c1ncc(C(=O)O)c(=O)[nH]1 (configuration not stated) | 0.5 | –
5 | CCCOc1ccc(OC)cc1-c1ncc(C(=O)OCC)c(=O)[nH]1 | 0.7 | –
6 | CCOc1cccc(-c2ncc(C(=O)O)c(=O)[nH]2)c1 | 5 | –
7 | COc1nc(-c2ccccc2)ncc1C(=O)O | > 10 | –
8 | O=C(O)c1cnc(-c2ccc(Cl)cc2)[nH]c1=O | 5 | –
9 | CCOC(=O)c1cnc(-c2ccc(Cl)cc2)[nH]c1=O | > 30 | –
10 | CCOc1ccc(S(=O)(=O)N(C)C(C)C)cc1-c1ncc(C(=O)O)c(=O)[nH]1 | > 10 | –
11 | O=C(O)c1cnc(-c2ccccc2Cl)[nH]c1=O | 5 | –
12 | CCOC(=O)c1cnc(-c2ccccc2)nc1O | > 20 | –
13 | CCCOc1ccccc1-c1ncc(C(=O)O)c(=O)[nH]1 | 0.9 | –
14 | CCOC(=O)c1cnc(-c2ccccc2Cl)[nH]c1=O | 5 | –
15 | CCOC(=O)c1cnc(-c2ccccc2OCC2CC2)[nH]c1=O | 0.3 | –
16 | CCOc1ccc(OC)cc1-c1ncc(C(=O)O)c(=O)[nH]1 | 0.2 | –
17 | CCOC(=O)c1cnc(-c2ccccc2OCC)[nH]c1=O | 2 | –
18 | O=C([O-])c1cc(=O)c2c(OCC(O)COc3cccc4oc(C(=O)[O-])cc(=O)c34)cccc2o1.[Na+].[Na+] [CROMOLYN SODIUM] | – | ED50 (Rattus norvegicus [3]): ≥ 30 mg/kg; ED50 (Rattus norvegicus [4]): 0.3 mg/kg
19 | CCCCOc1ccccc1-c1ncc(C(=O)O)c(=O)[nH]1 | 0.5 | –
20 | CCOC(=O)C(=O)Nc1ccc(OCC)c(-c2ncc(C(=O)O)c(=O)[nH]2)c1 | 25 | –
21 | C[S+]([O-])c1ccccc1-c1ncc(C(=O)O)c(=O)[nH]1 (configuration not stated) | > 5 | –
22 | CCOc1ccc(C(=O)O)cc1-c1ncc(C(=O)O)c(=O)[nH]1 | 25 | –
23 | CCOC(=O)c1cnc(-c2cc(Cl)ccc2OCC)[nH]c1=O | 0.5 | –

Row | SMILES | ED50 (Rattus norvegicus [1]) [mg/kg] | further results
24 | CCCOc1ccccc1-c1ncc(C(=O)OCC)c(=O)[nH]1 | 5 | –
25 | CCOC(=O)c1cnc(-c2ccccc2OCC)n(C)c1=O | > 40 | –
26 | O=C(O)c1cnc(-c2ccccc2[N+](=O)[O-])[nH]c1=O | > 50 | –
27 | Nc1ccccc1-c1ncc(C(=O)O)c(=O)[nH]1 | 50 | –
28 | CCOC(=O)c1cnc(-c2ccccc2SCC)[nH]c1=O | > 5 | –
29 | CCOC(=O)c1cnc(-c2ccc(OC)cc2)[nH]c1=O | 30 | –
30 | C=CCOc1ccccc1-c1ncc(C(=O)O)c(=O)[nH]1 | 0.5 | –
31 | C=CCc1cccc(-c2ncc(C(=O)O)c(=O)[nH]2)c1O | > 0.5 | –
32 | CCOc1ccc(S(N)(=O)=O)cc1-c1ncc(C(=O)O)c(=O)[nH]1 | > 50 | –
33 | CCOC(=O)c1cnc(-c2ccccc2OCc2ccccc2)[nH]c1=O | > 5 | –
34 | CCOc1ccccc1-c1ncc(C(=O)O)c(=O)[nH]1 | 0.5 | ED50 (Rattus norvegicus [2]): 0.07 mg/kg
35 | CCOc1ccccc1-c1ncc(C(=O)O)c(OC)n1 | > 5 | –
36 | CCOC(=O)c1cnc(-c2cc([N+](=O)[O-])ccc2OCC)[nH]c1=O | 5 | –
37 | O=C(O)c1cnc(-c2ccccc2)[nH]c1=O | 50 | –
38 | CCOC(=O)c1cnc(-c2cc(S(=O)(=O)N(CC)CC)ccc2OCC)[nH]c1=O | 10 | –
39 | CCOC(=O)c1cnc(-c2cc(S(N)(=O)=O)ccc2OCC)[nH]c1=O | 50 | –
40 | CCOC(=O)c1cnc(-c2ccccc2O)[nH]c1=O | 5 | –
41 | O=C(O)c1cnc(-c2ccccc2OCC2CC2)[nH]c1=O | 0.1 | –
42 | CCOC(=O)c1cnc(-c2ccccc2OCC(C)C)[nH]c1=O | 3 | –
43 | CCCCOc1ccccc1-c1ncc(C(=O)OCC)c(=O)[nH]1 | 0.5 | –
44 | CCOC(=O)c1ccc(OCC)c(-c2ncc(C(=O)OCC)c(=O)[nH]2)c1 | 1 | –
45 | O=C(O)c1cnc(-c2ccccc2OCc2ccccc2)[nH]c1=O | 5 | –
